For 81 molecules, cytotoxicity results are on record in ChEMBL document CHEMBL4513216, “Probing the Open Global Health Chemical Diversity Library for Multistage-Active Starting Points for Next-Generation Antimalarials” (ACS Infect Dis, 2020).

Each structure is given as a SMILES string.

The series is described as follows: Toxicity liver stage against HepG2, at 10uM. Format: cell-based. More on the design: test concentration 10 uM, cell line HepG2-A16-CD81EGFP. The note with it: human, HepG2-A16-CD81EGFP cells; read-out: INHIBITION
The procedure, abridged: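 Uninfected HepG2-A16-CD81EGFP cells, 3 × 10^3 per well, 1536-well, plated on prespotted compound at 10 μM final, parasite-free screening media added to match infected plates; puromycin 10 μM positive, DMSO 0.5% negative; run in parallel with 48 h PbLuc assay at 37 °C, 5% CO2; viability by CellTiter-Glo luminescence, normalized to controls.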
Take `O=C(c1ccc(N2CCCC2)nn1)N1CCc2ccccc21`: the cytotoxicity at 10 µM worked out at 2.6%. To `O=S(=O)(NCC1(c2cccs2)CCOCC1)c1cccnc1` belongs -3.51%; to `Cc1cc(C(=O)NCC2Cn3nnc(C)c3CO2)no1` (stereo unspecified), -4.07%; to `Cc1ccc(CN2CCC3(CC(C(=O)NCC4CC4)=NO3)C2)s1` (stereo unspecified), 5.92%.

Turning to `CC1CCc2nc(O)c(C(=O)NCCc3cccs3)cc2C1` (stereo unspecified), the cytotoxicity at 10 µM came out at 0.106%. As to `COc1cccc(C(=O)NCC(O)c2cccs2)c1` (stereo unspecified), the cytotoxicity at 10 µM was -22.4%. For `CC(=O)c1ccc(Nc2nc(N)nc3c2nc(C)n3C)cc1`, the cytotoxicity at 10 µM was -8.23%. To `COc1ccc(-c2cc(C3(O)CCCC3)on2)cc1` belongs 2.5%; to `O=C(c1cc(-c2cccs2)cs1)N1CCOCC1`, 5.01%. The figure for `N#Cc1cnn(C(=O)COc2ccccc2F)c1N` is 2.92%; for `COc1ccc(-n2cc(CNC(=O)c3cc[nH]n3)nn2)cc1` it is -4.71%; for `CC1CCN(C(=O)CCN2Cc3ccccc3C[C@H]2C(N)=O)C1` (stereo partly specified) it is -3.11%. To `COC(=O)C1CN(Cc2ccn(-c3ccc(F)cc3)n2)CCO1` (stereo unspecified) belongs -8.51%. `CC(C)(C)c1noc(CCC(=O)N2CCNC(=O)C2)n1`: the cytotoxicity at 10 µM is -4.96%. To `CCN(CC(=O)NC)C(=O)c1csc(Cc2ccccc2)n1` belongs -5.66%.

Regarding `CC(C)(C)c1noc(CCCC(=O)N2CCNC(=O)CC2)n1`, the cytotoxicity at 10 µM was -7.49%. The figure for `Cc1noc(CCCC(=O)N2CCNC(=O)C2)n1` is -4.62%; for `CC(C)C1C(=O)NCCN1C(=O)CCCc1nc(C(C)(C)C)no1` (stereo unspecified) it is -3.53%. The figure for `Cc1nc(C(NS(=O)(=O)N(C)C)c2ccccc2F)no1` (stereo unspecified) is -2.09%; for `COc1cccc(-c2cc(NCc3nc(C)cs3)n(C)n2)c1` it is -0.717%; for `COC(=O)c1ccc(NC2CCN(CC(F)(F)F)C2=O)cc1C` (stereo unspecified) it is 2.79%. In the case of `CCc1nc(CN2CCCN(C(=O)c3ccccc3)CC2)cs1`, the cytotoxicity at 10 µM was found to be 7.41%. The figure for `Cc1nn(-c2ccccc2)c(C)c1CNC(=O)NC1CC1` is 7.59%. To `COc1cc2c(nn1)CCN(Cc1nc(Cc3ccccc3)no1)C2` belongs -2.09%; to `Cc1nc2n(n1)CC(NCc1c(Cl)ccc3cccnc13)CC2` (stereo unspecified), 0.0383%.

Consider `Cc1noc(CCNC(=O)NCC(=O)NCc2ccccc2)n1`, for which the cytotoxicity at 10 µM was determined as 5.24%. As for `O=C(NCCN1CCOCC1)NCc1ccc(-n2cccn2)cc1`, the cytotoxicity at 10 µM is -6.4%.

For `CCc1ncncc1C(=O)NCCNS(=O)(=O)c1ccccc1`, the cytotoxicity at 10 µM is -6.55%. Turning to `Cc1nnc(NCC(c2ccco2)N(C)C)c(C#N)c1C` (stereo unspecified), the cytotoxicity at 10 µM is -3.01%. The figure for `Cc1noc(C)c1C(=O)NCCN1CCN(S(C)(=O)=O)CC1` is -12.4%; for `O=C(NCCSC1CCCC1)c1ccc(F)cc1F` it is -3.16%; for `Cc1nn(CN(CC(C)C)C2CC2)c(=O)c2noc(C)c12` it is -3.39%. `O=C(NCC(O)COc1cccc(F)c1)c1ccoc1` (stereo unspecified): the cytotoxicity at 10 µM was -2.56%.

Take `OCCOc1ccc(NCc2cc(F)cc3cccnc23)cn1`: the cytotoxicity at 10 µM was -4.46%.

On to `CCn1c(C)nnc1CN(C)C1CCN(Cc2c(C)noc2C)C1` (stereo unspecified), for which the cytotoxicity at 10 µM came out at 0.317%. The figure for `CC(C)c1nnc2n1CCN(Cc1csc(-c3cnn(C)c3)n1)C2` is -2.17%; for `CCN(C(=O)c1cnc(-c2ccc3c(c2)OCO3)s1)C1CC1` it is -0.839%; for `O=C(Nc1ccnc2ccnn12)c1ccc(NC2CC2)nc1` it is 5.14%. For `Cc1cccc(C(=O)Nc2ccc(OC3CCOCC3)c(C)c2)n1`, the cytotoxicity at 10 µM is -8.99%.

Turning to `Cc1nc(CNc2ncc(Br)cn2)n[nH]1`, the cytotoxicity at 10 µM is -3.47%.

Take `O=C(Nc1ccc2c(c1)OC1(CCCC1)O2)c1ccc(=O)[nH]n1`: the cytotoxicity at 10 µM was 0.887%. The figure for `COCCc1noc(-c2cc(Cl)c3c(c2)OCCCO3)n1` is 3.61%; for `CCN1CCN(CC(O)c2cc(Cl)ccc2Cl)CC1` (stereo unspecified) it is 0.388%; for `Cc1cc(CS(=O)(=O)NC2CCCc3ccccc32)on1` (stereo unspecified) it is -1.57%. The figure for `CC(C)NC(=O)Nc1ccc(-c2nc(C(C)C)no2)cc1` is -8.56%; for `CC(C)c1noc(-c2ccc(NC(=O)NCC(O)C(C)C)cc2)n1` (stereo unspecified) it is -7.03%. Take `Cc1c(C(=O)NCCC(=O)N2CCCC2)oc2c(F)cccc12`: the cytotoxicity at 10 µM worked out at 5.87%. The figure for `CN(C(=O)Cc1ccc2c(c1)OCCO2)C1CCCC1` is 9.66%. To `O=C1OC2(CCN(CC3CCCO3)CC2)CN1CCc1ccccc1` (stereo unspecified) belongs -6.21%; to `O=C1CCC(c2ccccc2)(c2ccccc2)CN1CCO`, 2.94%. The figure for `Cc1cc(C(=O)N2CCCC(Cn3cc(C4CC4)nn3)C2)nc(C)n1` (stereo unspecified) is -0.916%.

For the molecule `Cc1ncsc1CN1CC2(CCCC2)CC1=O`, the cytotoxicity at 10 µM is -0.369%. Turning to `COc1ccc2c(C)c(C(=O)NC3CCN(S(C)(=O)=O)CC3)oc2c1`, the cytotoxicity at 10 µM was determined as 8.55%. To `CN(CC1Cc2ccccc2CN1C)C(=O)Cc1cccs1` (stereo unspecified) belongs -0.661%; to `CC[C@@H](NC(C)=O)C(=O)NCc1cccnc1Oc1ccccc1OC`, -3.06%. For the molecule `Cc1ccnc(NCc2cn3c(C)csc3n2)n1`, the cytotoxicity at 10 µM is -5.66%. For the molecule `COc1ccccc1OCc1cc(C(=O)N2CCOCC2CO)n[nH]1` (stereo unspecified), the cytotoxicity at 10 µM is -3.94%. To `COC1CCCOC12CCN(C(=O)NCCc1cccs1)CC2` (stereo unspecified) belongs 1.03%; to `O=C(Cc1ccc(CO)cc1)N1CCN(CC2CC2)[C@@H]2CS(=O)(=O)C[C@@H]21`, -14.2%; to `CC(=O)N[C@H]1CCN(C(=O)c2cc(Cn3cnc4ccccc43)[nH]n2)C1`, -1.91%. To `CCc1ccc(-c2cn3c(C(=O)N[C@H](C(N)=O)[C@@H](C)O)csc3n2)cc1` belongs 7.69%; to `CCNc1ccnc(-c2ccnc3c2ccn3C)n1`, 11.2%. The figure for `CCn1c(N)nc2cc(C(=O)N3CC(c4ccccn4)C3)cnc21` is -14.8%; for `FC(F)(F)CCc1ncnn1-c1ccc2c(c1)OCO2` it is -3.55%; for `COc1cc2c(cc1C(=O)N1CC(c3ccncc3)C1)CCC2` it is 0.545%. In the case of `Fc1ccccc1CC1CCN(Cc2nccs2)CC1`, the cytotoxicity at 10 µM was -6.92%.

On to `CC(C)Cc1cc(C(=O)NC(C)(CO)CO)n(C)n1`, for which the cytotoxicity at 10 µM amounted to 6.57%.

Turning to `Cc1nnsc1CNC(=O)Nc1cccc(N2CCN(C)C2=O)c1`, the cytotoxicity at 10 µM was -3.97%.

For `O=C(NCc1ccc2nonc2c1)C1CCN(C(=O)C2CCC2)CC1`, the cytotoxicity at 10 µM was -8.61%. To `Cc1cc(C)nc(CNC(=O)C(c2cccnc2)N2CCOCC2)n1` (stereo unspecified) belongs -1.43%; to `Cc1c(C(=O)NC2CCCC2)nnn1-c1ccccc1`, 11.4%.

In the case of `Cc1ccc([C@@H]2CN(C(=O)c3cccnn3)C[C@H]2NC(=O)C2CC2)cc1`, the cytotoxicity at 10 µM was -17.7%. For the molecule `Cc1ccc(NC2CCN(C(=O)c3ccnc(N(C)C)c3)CC2)nn1`, the cytotoxicity at 10 µM was determined as 3.97%. The figure for `CN(C)S(=O)(=O)N(C)C(c1cccc(F)c1)c1ccccn1` (stereo unspecified) is 3.22%; for `CCN(Cc1ccccc1)C(=O)CN1CCOC(Cn2cncn2)C1` (stereo unspecified) it is -6.31%. The figure for `NC(=O)CS(=O)(=O)Cc1cc(Cl)c2c(c1)OCCCO2` is -0.463%; for `Cc1ccc2cc(C(=O)N3CCCC3Cn3cccn3)[nH]c2c1` (stereo unspecified) it is -7.39%; for `O=C(OCC1CCCN1)c1cccc(NC(=O)c2ccco2)c1` (stereo unspecified) it is -6.66%.

Take `CN1[C@@H]2CC[C@H]1CN(C(=O)c1nnc3n1CCCC3)CC2`: the cytotoxicity at 10 µM is -10.6%. The figure for `CCCN1C[C@@H]2CC[C@H]1CN(C(=O)Cn1c(C)cc(C)nc1=O)C2` is -4.57%; for `Cc1c(C)c2c(c(C)c1O)CC[C@](C)(C(=O)O)O2` [(R)-TROLOX] it is -1.69%.
